ChEMBL document CHEMBL1165951, “Improved synthesis and in vitro/in vivo activities of natural product-inspired, artificial glutamate analogs” (Bioorg Med Chem, 2010)
Activity calls are given as the source filed them. No cut-off for these calls is given here.

Legend:
[1] = tested on: Mus musculus; assay: Effect on neurological behavior in mouse assessed as induction of hyperactivity at 20 ug, icv up to 50 mins; format: functional, organism-based
Summary of the method: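 Racemic analog given to mice as a single intracranial (ICV) injection of 20 μg/mouse. Behaviour was then observed, with the type and duration of any change in activity recorded. Animals were kept according to the NRC Guide for the Care and Use of Laboratory Animals.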

[2] = molecular target: Glutamate NMDA receptor (Rattus norvegicus) (UniProt P35439+Q00959+Q00960+Q00961+Q62645+Q8VHN2+Q9R1M7); assay: Binding affinity to rat brain NMDA receptor at 10 uM by radioligand displacement assay
Summary of the method: (§1)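 Radioligand displacement at AMPA, kainate and NMDA ionotropic glutamate receptor sites in rat brain synaptic membranes, with test compound at 1 × 10−5 M.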

[3] = species: Rattus norvegicus; assay: Binding affinity to rat brain kainate receptor at 10 uM by radioligand displacement assay; summary of the method: as §1
[4] = species: Rattus norvegicus; assay: Binding affinity to rat brain AMPA receptor at 10 uM by radioligand displacement assay; summary of the method: as §1
[5] = species: Rattus norvegicus; assay: Binding affinity to glutamate receptor in rat hippocampal neurons assessed as reduction of action potential firing frequency at 10 uM by current- and voltage-clump electrophysiological analysis; format: tissue-based; settings: Hippocampus
Summary of the method: (§2)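 Cultured hippocampal neurons were recorded by current clamp, read as action potential firing frequency, and by voltage clamp, read as charge transfer during spontaneous excitatory synaptic currents. The value is the percent reduction, n = 3.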

[6] = species: Rattus norvegicus; assay: Binding affinity to glutamate receptor in rat hippocampal neurons assessed as reduction of spontaneous excitatory synaptic current at 10 uM by current- and voltage-clump electrophysiological analysis; format: tissue-based; settings: Hippocampus; summary of the method: as §2

SMILES	Activity [1]	Activity [2]	Activity [3]	Activity [4]	inhibition [5] [%]	inhibition [6] [%]
O=C(O)C[C@]12O[C@@H]3[C@@H](O)[C@@H](O)CN[C@@H]3[C@H]1CN[C@@H]2C(=O)O (relative stereo)	inactive	–	–	–	–	–
O=C(O)C[C@]12O[C@@H]3[C@@H](O)[C@@H](O)CCO[C@@H]3[C@H]1CN[C@@H]2C(=O)O	Active	inactive	inactive	inactive	–	–
O=C(O)C[C@]12O[C@@H]3C=CCCN[C@@H]3[C@H]1CN[C@@H]2C(=O)O (relative stereo)	inactive	–	–	–	–	–
O=C(O)C[C@]12O[C@@H]3CCCO[C@@H]3[C@H]1CN[C@@H]2C(=O)O	Active	inactive	inactive	inactive	–	–
O=C(O)C[C@]12O[C@@H]3CCCN[C@@H]3[C@H]1CN[C@@H]2C(=O)O (relative stereo)	inactive	–	–	–	–	–
O=C(O)C[C@]12O[C@@H]3C=CCN[C@@H]3[C@H]1CN[C@@H]2C(=O)O (relative stereo)	inactive	–	–	–	52	31
O=C(O)C[C@]12O[C@@H]3[C@@H](O)[C@@H](O)CO[C@@H]3[C@H]1CN[C@@H]2C(=O)O	inactive	inactive	inactive	inactive	–	–
O=C(O)C[C@]12O[C@@H]3CCCCO[C@@H]3[C@H]1CN[C@@H]2C(=O)O	Active	inactive	inactive	inactive	–	–
O=C(O)C[C@]12O[C@@H]3CCCCN[C@@H]3[C@H]1CN[C@@H]2C(=O)O (relative stereo)	inactive	–	–	–	–	–
O=C(O)C[C@]12O[C@@H]3C=CCO[C@@H]3[C@H]1CN[C@@H]2C(=O)O (relative stereo)	inactive	–	–	–	–	–
O=C(O)C[C@]12O[C@@H]3[C@@H](O)[C@@H](O)CCN[C@@H]3[C@H]1CN[C@@H]2C(=O)O (relative stereo)	inactive	–	–	–	–	–
O=C(O)C[C@]12O[C@@H]3C=CCCO[C@@H]3[C@H]1CN[C@@H]2C(=O)O (relative stereo)	Active	–	–	–	–	–
